Measured values from ChEMBL document CHEMBL1921722, “In vitro and in vivo evaluation of select kahalalide F analogs with antitumor and antifungal activities” (Bioorg Med Chem, 2011).
Values after ≈ are worked out from the molar mass of the structure shown.

Key:
[1] = system: NCI-H23; experiment: Cytotoxicity against human NCI-H23 cells assessed as cell growth at 8 uM by sulforhodamine B assay relative to control; format: functional; conditions: read-out: Activity
[2] = system: SK-MEL-2; experiment: Cytotoxicity against human SK-MEL-2 cells assessed as cell growth at 800 nM by sulforhodamine B assay relative to control; format: functional; conditions: read-out: Activity
[3] = system: UACC-257; experiment: Cytotoxicity against human UACC257 cells by sulforhodamine B assay; format: functional
Outline: (§1)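 NCI Developmental Therapeutics Program 60-cell-line human tumor panel screen, run at NCI. A single-concentration pre-screen was followed by a five-concentration dose-response in 10-fold steps. GI50 is the concentration that reduces growth of treated cells to half that of untreated control cells. TGI is the concentration that completely halts growth.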

[4] = system: T47D; experiment: Cytotoxicity against human T47D cells assessed as cell growth at 80 uM by sulforhodamine B assay relative to control; format: functional; conditions: read-out: Activity
[5] = system: A498; experiment: Cytotoxicity against human A498 cells assessed as cell growth at 8 uM by sulforhodamine B assay relative to control; format: functional; conditions: read-out: Activity
Outline: (§2)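 Run at NCI in the DTP 60-cell-line human tumor panel by standard procedure. Compounds were first screened at a single concentration, then tested at five tenfold-spaced concentrations. GI50 is the concentration reducing treated-cell growth to half that of untreated controls; TGI is the concentration completely halting growth.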

[6] = system: Cryptococcus neoformans; experiment: Antimicrobial activity against Cryptococcus neoformans ATCC 90113 by CLSI method; format: functional, organism-based
[7] = system: SR; experiment: Cytotoxicity against human SR cells assessed as cell growth at 800 nM by sulforhodamine B assay relative to control; format: functional; conditions: read-out: Activity
[8] = system: A498; experiment: Cytotoxicity against human A498 cells assessed as cell growth at 80 nM by sulforhodamine B assay relative to control; format: functional; conditions: read-out: Activity; outline: as §2
[9] = system: SNB-19; experiment: Cytotoxicity against human SNB19 cells assessed as cell growth at 8 uM by sulforhodamine B assay relative to control; format: functional; conditions: read-out: Activity
[10] = system: SF-539; experiment: Cytotoxicity against human SF539 cells assessed as cell growth at 8 nM by sulforhodamine B assay relative to control; format: functional; conditions: read-out: Activity
[11] = system: HCC 2998; experiment: Cytotoxicity against human HCC2998 cells by sulforhodamine B assay; format: functional
Outline: (§3)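 Run by the NCI Developmental Therapeutics Program on its 60-line human tumour cell panel using the standard procedure. Compounds went through a single-concentration prescreen first, and those active by NCI criteria went on to a five-concentration growth-inhibition test. GI50 is the concentration that cuts growth of treated cells to half that of untreated control cells.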

[12] = system: SW-620; experiment: Cytotoxicity against human SW620 cells assessed as cell growth at 8 uM by sulforhodamine B assay relative to control; format: functional; conditions: read-out: Activity
[13] = system: K562; experiment: Cytotoxicity against human K562 cells assessed as cell growth at 8 nM by sulforhodamine B assay relative to control; format: functional; conditions: read-out: Activity
[14] = system: M14; experiment: Cytotoxicity against human M14 cells assessed as cell growth at 800 nM by sulforhodamine B assay relative to control; format: functional; conditions: read-out: Activity
[15] = system: MOLT-4; experiment: Cytotoxicity against human MOLT4 cells by sulforhodamine B assay; format: functional; outline: as §1
[16] = system: HT-29; experiment: Cytotoxicity against human HT-29 cells by sulforhodamine B assay; format: functional; outline: as §3
[17] = system: SK-MEL-28; experiment: Cytotoxicity against human SK-MEL-28 cells assessed as cell growth at 800 nM by sulforhodamine B assay relative to control; format: functional; conditions: read-out: Activity
[18] = Acute toxicity in ip dosed athymic nude mouse assessed as mortality after 24 days; format: organism-based; conditions: in vivo
Outline: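 Female athymic nude mice, non-tumored; single IP injection, one mouse per dose level, 400, 200 and 100 mg/kg first, then 50, 25 and 12.5 mg/kg. Dose volume 0.1 ml/10 g body weight. Body weight and survival monitored; animals sacrificed on >20% weight loss or other significant toxicity.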

[19] = system: KM12; experiment: Cytotoxicity against human KM12 cells assessed as cell growth at 8 nM by sulforhodamine B assay relative to control; format: functional; conditions: read-out: Activity
[20] = system: PC-3; experiment: Cytotoxicity against human PC3 cells assessed as cell growth at 80 uM by sulforhodamine B assay relative to control; format: functional; conditions: read-out: Activity
[21] = system: SF-295; experiment: Cytotoxicity against human SF295 cells assessed as cell growth at 80 nM by sulforhodamine B assay relative to control; format: functional; conditions: read-out: Activity
[22] = system: MDA-MB-435; experiment: Cytotoxicity against human MDA-MB-435 cells by sulforhodamine B assay; format: functional; outline: as §1
[23] = system: PC-3; experiment: Cytotoxicity against human PC3 cells assessed as cell growth at 8 uM by sulforhodamine B assay relative to control; format: functional; conditions: read-out: Activity
[24] = system: NCI-H322M; experiment: Cytotoxicity against human NCI-H322M cells assessed as cell growth at 80 nM by sulforhodamine B assay relative to control; format: functional; conditions: read-out: Activity
[25] = system: OVCAR-5; experiment: Cytotoxicity against human OVCAR5 cells assessed as cell growth at 80 nM by sulforhodamine B assay relative to control; format: functional; conditions: read-out: Activity
[26] = system: SK-MEL-28; experiment: Cytotoxicity against human SK-MEL-28 cells assessed as cell growth at 80 nM by sulforhodamine B assay relative to control; format: functional; conditions: read-out: Activity
[27] = system: NCI-H322M; experiment: Cytotoxicity against human NCI-H322M cells by sulforhodamine B assay; format: functional; outline: as §1
[28] = system: Hs-578T; experiment: Cytotoxicity against human Hs578T cells assessed as cell growth at 8 uM by sulforhodamine B assay relative to control; format: functional; conditions: read-out: Activity
[29] = system: UACC-62; experiment: Cytotoxicity against human UACC62 cells assessed as cell growth at 80 nM by sulforhodamine B assay relative to control; format: functional; conditions: read-out: Activity
[30] = system: NCI-H226; experiment: Cytotoxicity against human NCI-H226 cells assessed as cell growth at 80 nM by sulforhodamine B assay relative to control; format: functional; conditions: read-out: Activity
[31] = system: LOX IMVI; experiment: Cytotoxicity against human LOXIMVI cells assessed as cell growth at 80 nM by sulforhodamine B assay relative to control; format: functional; conditions: read-out: Activity
[32] = system: IGROV-1; experiment: Cytotoxicity against human IGROV1 cells assessed as cell growth at 8 nM by sulforhodamine B assay relative to control; format: functional; conditions: read-out: Activity
[33] = system: EKVX; experiment: Cytotoxicity against human EKVX cells assessed as cell growth at 800 nM by sulforhodamine B assay relative to control; format: functional; conditions: read-out: Activity
[34] = system: MDA-MB-435; experiment: Cytotoxicity against human MDA-MB-435 cells assessed as cell growth at 800 nM by sulforhodamine B assay relative to control; format: functional; conditions: read-out: Activity
[35] = system: NCI-H460; experiment: Cytotoxicity against human NCI-H460 cells assessed as cell growth at 80 nM by sulforhodamine B assay relative to control; format: functional; conditions: read-out: Activity
[36] = system: HL-60(TB); experiment: Cytotoxicity against human HL-60(TB) cells assessed as cell growth at 80 uM by sulforhodamine B assay relative to control; format: functional; conditions: read-out: Activity
[37] = system: T47D; experiment: Cytotoxicity against human T47D cells assessed as cell growth at 8 uM by sulforhodamine B assay relative to control; format: functional; conditions: read-out: Activity

C/C=C1\NC(=O)[C@H](Cc2ccccc2)NC(=O)[C@@H](C(C)C)NC(=O)[C@@H]([C@@H](C)CC)NC(=O)[C@H](NC(=O)[C@H](NC(=O)[C@H](CCCNCc2ccc(F)c(C)c2)NC(=O)[C@H]2CCCN2C(=O)[C@H](NC(=O)[C@@H](NC(=O)[C@@H](NC(=O)[C@H](NC(=O)CCCC(C)C)C(C)C)[C@@H](C)O)C(C)C)C(C)C)[C@@H](C)CC)[C@@H](C)OC(=O)[C@H](C(C)C)NC1=O
growth at 8 µM [1]: -77%
growth at 0.8 µM [2]: 100%
LC50 [3]: 5130 nM
GI50 ([3]; read-out: GI50): 1280 nM
TGI ([3]; read-out: TGI): 2550 nM
GI50 ([3]; read-out: pGI50 (converted)): 1290 nM
TGI ([3]; read-out: pTGI (converted)): 2570 nM
growth at 80 µM [4]: -13%
growth at 8 µM [5]: -92%
IC50 [6]: 950 nM
MFC [6]: 10 µM (≈ 16 µg/mL)
MIC [6]: 5 µM (≈ 8 µg/mL)
growth at 0.8 µM [7]: 98%
growth at 0.08 µM [8]: 108%
growth at 8 µM [9]: -84%
growth at 0.008 µM [10]: 105%
LC50 [11]: 891 nM
GI50 ([11]; read-out: GI50): 172 nM
TGI ([11]; read-out: TGI): 367 nM
GI50 ([11]; read-out: pGI50 (converted)): 174 nM
TGI ([11]; read-out: pTGI (converted)): 363 nM
growth at 8 µM [12]: -100%
growth at 0.008 µM [13]: 101%
growth at 0.8 µM [14]: 101%
GI50 [15]: 2140 nM
LC50 [15]: > 75900 nM
GI50 ([16]; read-out: GI50): 164 nM
GI50 ([16]; read-out: pGI50 (converted)): 162 nM
growth at 0.8 µM [17]: 75%
MTD at 576 h [18]: 12.5 mg/kg
growth at 0.008 µM [19]: 107%
growth at 80 µM [20]: -76%
growth at 0.08 µM [21]: 85%
GI50 [22]: 1150 nM
TGI ([22]; read-out: pTGI (converted)): 2190 nM
growth at 8 µM [23]: -95%
growth at 0.08 µM [24]: 95%
growth at 0.08 µM [25]: 96%
growth at 0.08 µM [26]: 105%
LC50 [27]: 457 nM
GI50 ([27]; read-out: GI50): 131 nM
TGI ([27]; read-out: TGI): 244 nM
GI50 ([27]; read-out: pGI50 (converted)): 132 nM
TGI ([27]; read-out: pTGI (converted)): 245 nM
growth at 8 µM [28]: -48%
growth at 0.08 µM [29]: 104%
growth at 0.08 µM [30]: 109%
growth at 0.08 µM [31]: 94%
growth at 0.008 µM [32]: 104%
growth at 0.8 µM [33]: 50%
growth at 0.8 µM [34]: 83%
growth at 0.08 µM [35]: 104%
growth at 80 µM [36]: -37%
growth at 8 µM [37]: -61%
